Assay outcomes as filed in PubChem.
rCAG binder = r(CAG) repeat RNA binding; TO-PRO-1 dye displacement fluorescence; AID 651821; inhibition, % at 3 µM; 1.3% of 370,000 active;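 active means inhibition above the plate cutoff, the mean of all test compounds on that plate plus 3 SD, cut at about 35% in these data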;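 further: 0% = DMSO alone and 100% = 100 µM mitoxantrone as full dye displacement; higher means more dye released from RNA so lower well fluorescence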
NadD block = inhibitors of Staphylococcus aureus NadD | purified NadD enzyme, colorimetric absorbance read-out | inhibition, % at 20 µM | 0.78% of 360,000 active | AID 602399; in the data active means inhibition above about 26%
STEP block = blocks human striatal-enriched tyrosine phosphatase; P54829; recombinant STEP, OMFP fluorogenic substrate, fluorescence; inhibition, % at 20 µM; 0.25% of 360,000 active; AID 588621;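 active means inhibition at 20 µM, scaled per plate between control wells, above about 37%, limit read from the data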;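 further: 0% = DMSO with enzyme and substrate and 100% = substrate only without enzyme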
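Measure: Control-normalized % inhibition with plate pattern correction | Test system: STEP phosphatase, cell-free reaction | Medium: pH 6.0 Bis-Tris with DTT and Tween 20 | Technique: Fluorescence, 480/540 nm | Times: Reaction 20 min, ambient temperature | Doses: Single compound dose of 20 µM, 1% DMSO final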
Scp1 inh = inhibitors of human Scp-1 phosphatase; AID 493091; Recombinant Scp1, phosphopeptide, malachite green phosphate absorbance; inhibition, % at 20 µM; 0.88% of 340,000 active; Q9GZU7;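 active means inhibition above about 50% at 20 µM, limit read from the data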;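 further: plate controls were DMSO wells with enzyme for no effect and wells lacking enzyme for full effect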
Target sequence (Q9GZU7 76-261 limits assumed): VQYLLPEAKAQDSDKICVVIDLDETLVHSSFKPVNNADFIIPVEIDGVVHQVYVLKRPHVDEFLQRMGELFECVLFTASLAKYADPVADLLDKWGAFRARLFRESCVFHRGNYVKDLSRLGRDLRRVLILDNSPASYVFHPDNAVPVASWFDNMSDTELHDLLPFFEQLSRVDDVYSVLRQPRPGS
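Test system: SCP-1 phosphatase catalytic domain, residues 76-261; measured by: colorimetric phosphate reagent with accelerator and stabiliser, absorbance at 630 nm; timing: enzyme reaction 45 min at room temperature, colour 5 min, stabilisation 30 min; also added: Phosphorylated 17-residue peptide substrate; compound dosing: one concentration, 20 µM, with 1.0% DMSO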
LMPTP block = LMPTP (human) inhibition | inhibition, % at 20 µM | recombinant LMPTP-A, OMFP fluorogenic substrate, fluorescence intensity | P24666 | 0.22% of 360,000 active;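 active means compounds that cut the enzyme signal by at least half of the control window in the single-dose screen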;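 further: plate controls were DMSO wells with enzyme plus substrate for no effect and substrate without enzyme for full effect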
Target sequence (P24666 whole entry, looked up): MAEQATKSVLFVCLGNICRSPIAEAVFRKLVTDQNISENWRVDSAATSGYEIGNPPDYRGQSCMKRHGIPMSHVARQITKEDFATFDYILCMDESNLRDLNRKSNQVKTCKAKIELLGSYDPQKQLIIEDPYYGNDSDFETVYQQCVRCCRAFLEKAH
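Test system: LMPTP-A phosphatase enzyme; input: 0.625 nM LMPTP-A final; reagent: OMFP substrate, 400 µM final; compound dosing: 20 µM single dose, 3% DMSO; incubation: 50 min dark incubation at room temperature; measured by: endpoint fluorescence intensity from OMFP dephosphorylation; measure: % inhibition relative to no-enzyme and uninhibited control wells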
NadD conf = NadD (S. aureus) inhibition, single concentration confirmation; shares compounds with NadD block; purified S. aureus NadD, colorimetric enzyme assay; inhibition, % at 20 µM; 13% of 2,000 active; in the data active means inhibition mostly above about 42%, no sharp cut-off; inactive means mostly below about 42%
Starred values were filed as active, the others as inactive; . = not tested or not shown. The list is not random: actives were taken first. Their share in the collection is about 2.6%.

SMILES | rCAG binder | NadD block | STEP block | Scp1 inh | LMPTP block | NadD conf
O=C(CSc1nnc(-c2cccs2)o1)Nc1cc(Cl)cc(Cl)c1 | 7 | . | . | . | . | .
COc1ccc(C2=NN(C(=O)CSc3ncccn3)C(c3ccc(C)cc3)C2)cc1 (centres undefined) | -4 | -2 | -5 | -5 | 3 | .
C/C(=N\Nc1ccc(S(=O)(=O)Nc2ccccc2)cc1[N+](=O)[O-])c1ccc(N2CCOCC2)cc1 | 3 | 42* | 0 | 6 | 2 | 14
Cc1ccc(-c2nnc(Oc3ccc(NC(=O)c4ccccc4)cc3)c3ccccc23)cc1 | 7 | 30* | 1 | 12 | 2 | 11
Cc1ccc(-c2nn(-c3ccccc3)cc2/C=N/n2c(-c3cccs3)n[nH]c2=S)cc1 | 6 | 41* | 3 | -7 | 5 | 0
COC(=O)C1CN(C2CCCC2)CCS(=O)(=O)N1Cc1ccc(C(F)(F)F)cc1 (centres undefined) | -2 | . | . | . | . | .
Cc1cc(O)c(-c2n[nH]c3c2C(c2cccc(O)c2)N(Cc2cccnc2)C3=O)cc1Cl (centres undefined) | 25 | 46* | -1 | -4 | 7 | 46
C=CCn1c(SCC(C)=O)nc2scc(-c3ccco3)c2c1=O | 21 | 14 | 9 | 19 | 25 | .
O=C(Cn1cnc([N+](=O)[O-])c1)Nc1cc(Oc2ccc(Cl)cc2Cl)cc([N+](=O)[O-])c1 | 22 | 32* | 0 | -2 | 5 | 19
COc1ccc(N2C(=O)/C(=C\c3ccco3)N=C2SCC(=O)NC(C)(C)C)cc1Cl | 6 | 31* | 3 | 1 | 3 | 12
COc1ccc(-n2c(SCC(=O)Nc3ccc4c(c3)OCO4)nc3sc4c(c3c2=O)CCCC4)cc1 | 14 | . | . | . | . | .
Cc1cccc(N=C2NN=C(c3c(C)[nH]c4ccccc34)CS2)c1 | 26 | 36* | 0 | -11 | 2 | 21
CC(=O)c1cccc(-c2ccc3c(=O)[nH]c(Nc4ccccc4)cc3c2)c1 | 29 | 35* | 20 | 7 | 19 | 23
CC(C)OCCCn1c(=O)c2ccccc2n2c(CCC(=O)N3CCN(c4ccccn4)CC3)nnc12 | -7 | 0 | -4 | -6 | 0 | .
Cc1cc2cc(CNC(=S)NCc3ccccc3)ccc2n1C | 6 | 52* | 5 | 3 | 19 | -10
CCOC(=O)c1sc(NC(=O)c2cc(-c3ccccc3C)nc3ccccc23)c(C#N)c1C | 15 | 48* | 6 | -4 | 3 | 29
O=C(Nc1cccc(Br)c1)OC1CC2CC1[C@H]1CCCCN1[C@H]2Cc1ccccc1 (some centres undefined) | 6 | . | . | . | . | .
CCCCn1c(-c2ccc(C(C)(C)C)cc2)nc2cc3[nH]c(=O)c(C(C)C)nc3cc21 | 17 | 36* | 3 | 5 | 3 | 4
CC1(C)CC(=O)C=C(C2CC2)C1=O | 4 | . | . | . | . | .
N#CC1=C(N)NC(SCC(=O)c2ccc(Cl)cc2)=C(C#N)C12CCCC2 | 14 | 33* | 1 | 1 | 1 | 38
Cn1c(=O)c(=O)n(C)c2cc(S(=O)(=O)N3CCN(Cc4ccc5c(c4)OCO5)CC3)ccc21 | 9 | . | . | . | . | .
O=S(=O)(Nc1nc2ccccc2nc1N1CCc2ccccc2C1)c1ccc(Cl)cc1 | 13 | 23 | -3 | 2 | 1 | .
N#CC1(NC(=O)COC(=O)c2ccccc2[N+](=O)[O-])CCCCC1 | 1 | -6 | 1 | -13 | 0 | .
COC(=O)C1=C(C)N(Cc2cccc(C(F)(F)F)c2)C(=NCc2ccccc2C(F)(F)F)NC1c1cccc(C(F)(F)F)c1 (centres undefined) | -1 | . | . | . | . | .
COC(=O)[C@]12C[C@H](CC(=O)NCCC(C)C)C(=O)N(Cc3ccco3)C1=C[C@H](COCc1ccccc1)O[C@@H]2C | 3 | . | . | . | . | .
SMILES | rCAG binder | NadD block | STEP block | Scp1 inh | LMPTP block | NadD conf
NC(=S)N/N=C/c1ccc(-c2ccc(Cl)c(Cl)c2)o1 | 34 | 39* | -1 | 8 | 1 | 12
CCOC(=O)C1=C(O)/C(=C/c2ccc(-c3ccccc3C(=O)O)o2)SC1=Nc1ccc(C)cc1 | 28 | 21 | 4 | 9 | 7 | .
CCOc1ccc(C(=O)Nc2cc(NC(=O)c3ccc(OCC)c(Cl)c3)cc(C(=O)O)c2)cc1Cl | 12 | 30* | -4 | 27 | 2 | 13
Cc1ccccc1[C@H](NC1c2ccccc2C=Cc2ccccc21)P(=O)(c1ccccc1)c1ccccc1 | 11 | 31* | . | . | 14 | 38
O=C(Nc1ccc(N2CCCC2)cc1)c1cccc(-c2cc3ccccc3oc2=O)c1 | 14 | 57* | 9 | -3 | 23 | 6
N=C1S/C(=C\c2ccc(-c3cccc(Cl)c3)o2)C(=O)N1c1nccs1 | 15 | 76* | 2 | 3 | 33 | 2
Cc1ccc(S(=O)(=O)N(C(=O)c2ccncc2)c2ccc3oc4c(c3c2)CCCC4)cc1[N+](=O)[O-] | 6 | 35* | 3 | 12 | 2 | 17
COC(=O)c1sc(-c2ccc(Cl)cc2)cc1NC(=O)CSCC(=O)O | 27 | -16 | 0 | -8 | 1 | .
CCn1c2ccccc2c2cc(/C=N/n3c(-c4cc(C)[nH]n4)n[nH]c3=S)ccc21 | 21 | 62* | 0 | 4 | 4 | 63*
CCOC(=O)Cc1csc(NS(=O)(=O)c2ccccc2)n1 | 4 | 2 | -6 | -10 | -3 | .
COc1ccc(C(=O)c2sc(Nc3cccc(OC)c3)c(C(=O)Nc3cccc(C)c3C)c2N)cc1 | 17 | 36* | 6 | 3 | 2 | -11
N#Cc1c(NC2CCCCC2)nc(-c2ccco2)c2c1CCCC2 | . | 38* | 1 | 0 | 3 | 10
COc1ccc(-c2cc(-c3nnc(SCC(=O)Nc4ccc(-c5nc6ccc(C)cc6s5)cc4)n3N)[nH]n2)cc1 | 6 | . | . | . | . | .
N#CC1=C2SCN(c3ccccc3)CN2C(=O)CC1c1cccs1 (centres undefined) | 28 | 44* | -1 | 21 | 0 | 16
CCOC(=O)N1CCN(C(=O)C[C@H]2C[C@@]3(C(=O)OC)C(=C[C@H](C(C)(C)C)O[C@@H]3C)N(Cc3ccc4c(c3)OCO4)C2=O)CC1 | 2 | . | . | . | . | .
